According to ChEMBL document CHEMBL3585281, “Antibacterial Labdane Diterpenoids from Vitex vestita” (2015):

What was measured:
Format in all cases: functional
[1] = system: Staphylococcus aureus; test: Antibacterial activity against Staphylococcus aureus CRBIP 2121 after 18 hrs by agar dilution method; conditions: CRBIP 2121, 18 h
Method in brief: (§1)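 Agar-dilution MIC against Gram-positive strains. Compounds in DMSO, geometric dilutions giving final 100−0.75 mg/L in Mueller Hinton agar. Strains grown 18 h at 37 °C in trypticase soy broth, diluted in sterile water, spotted by Steers inoculator (about 1000 UFC/spot). Plates incubated 18 h at 37 °C; DMSO blank; ofloxacin positive control. MIC = lowest concentration with no visible growth.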

[2] = system: Streptococcus agalactiae; test: Antibacterial activity against Streptococcus agalactiae CIP 103227 after 18 hrs by agar dilution method; conditions: ATCC 13813, 18 h; method in brief: as §1
[3] = system: Listeria monocytogenes; test: Antibacterial activity against Listeria monocytogenes N851 after 18 hrs by agar dilution method; conditions: N851, 18 h; method in brief: as §1
[4] = system: Staphylococcus aureus; test: Antibacterial activity against Staphylococcus aureus CIP 53156 after 18 hrs by agar dilution method; conditions: CIP 53156, 18 h; method in brief: as §1
[5] = system: Bacillus cereus; test: Antibacterial activity against Bacillus cereus N349 after 18 hrs by agar dilution method; conditions: N349, 18 h; method in brief: as §1
[6] = system: Staphylococcus aureus; test: Antibacterial activity against Staphylococcus aureus CIP 53154 after 18 hrs by agar dilution method; conditions: CIP 53154, 18 h; method in brief: as §1
[7] = system: Enterococcus faecalis; test: Antibacterial activity against Enterococcus faecalis CIP 103214 after 18 hrs by agar dilution method; conditions: CIP 103214, 18 h; method in brief: as §1
[8] = system: Staphylococcus saprophyticus; test: Antibacterial activity against Staphylococcus saprophyticus E260 after 18 hrs by agar dilution method; conditions: E260, 18 h; method in brief: as §1
[9] = system: Enterococcus faecium; test: Antibacterial activity against Enterococcus faecium N507 after 18 hrs by agar dilution method; conditions: N507, 18 h; method in brief: as §1
[10] = system: Bacillus cereus; test: Antibacterial activity against Bacillus cereus CIP 6624 after 18 hrs by agar dilution method; conditions: CIP 6624, 18 h; method in brief: as §1
[11] = system: Enterococcus faecium; test: Antibacterial activity against Enterococcus faecium CIP 103014 after 18 hrs by agar dilution method; conditions: CIP 103014, 18 h; method in brief: as §1
[12] = system: Staphylococcus aureus; test: Antibacterial activity against Staphylococcus aureus ATCC 9144 oxford after 18 hrs by agar dilution method; method in brief: as §1
[13] = system: Enterococcus faecium; test: Antibacterial activity against Enterococcus faecium N490 after 18 hrs by agar dilution method; conditions: N490, 18 h; method in brief: as §1
[14] = system: Staphylococcus lugdunensis; test: Antibacterial activity against Staphylococcus lugdunensis ATCC 43809 after 18 hrs by agar dilution method; conditions: ATCC 43809, 18 h; method in brief: as §1
[15] = system: Bacillus cereus; test: Antibacterial activity against Bacillus cereus N190 after 18 hrs by agar dilution method; conditions: N190, 18 h; method in brief: as §1
[16] = system: Enterococcus faecalis; test: Antibacterial activity against Enterococcus faecalis N520 after 18 hrs by agar dilution method; conditions: N520, 18 h; method in brief: as §1
[17] = system: Staphylococcus intermedius; test: Antibacterial activity against Staphylococcus intermedius N987 after 18 hrs by agar dilution method; conditions: N987, 18 h; method in brief: as §1
[18] = system: Listeria monocytogenes; test: Antibacterial activity against Listeria monocytogenes N836 after 18 hrs by agar dilution method; conditions: N836, 18 h; method in brief: as §1
[19] = system: Staphylococcus aureus; test: Antibacterial activity against Staphylococcus aureus CIP 483 after 18 hrs by agar dilution method; conditions: CIP 483, 18 h; method in brief: as §1
[20] = system: Listeria monocytogenes; test: Antibacterial activity against Listeria monocytogenes CIP 103575 after 18 hrs by agar dilution method; conditions: CIP 103575, 18 h; method in brief: as §1
[21] = system: Enterococcus faecium; test: Antibacterial activity against Enterococcus faecium CIP 107387 after 18 hrs by agar dilution method; conditions: CIP 107387, 18 h; method in brief: as §1
[22] = system: Enterococcus faecalis; test: Antibacterial activity against Enterococcus faecalis N518 after 18 hrs by agar dilution method; conditions: N518, 18 h; method in brief: as §1
[23] = system: Enterococcus faecium; test: Antibacterial activity against Enterococcus faecium N823 after 18 hrs by agar dilution method; conditions: N823, 18 h; method in brief: as §1
[24] = system: Listeria monocytogenes; test: Antibacterial activity against Listeria monocytogenes N783 after 18 hrs by agar dilution method; conditions: N783, 18 h; method in brief: as §1
[25] = system: Enterococcus gallinarum; test: Antibacterial activity against Enterococcus gallinarum N489 after 18 hrs by agar dilution method; conditions: N489, 18 h; method in brief: as §1
[26] = system: Staphylococcus saprophyticus; test: Antibacterial activity against Staphylococcus saprophyticus CIP 76125 after 18 hrs by agar dilution method; conditions: CIP 76125, 18 h; method in brief: as §1
[27] = system: Staphylococcus aureus; test: Antibacterial activity against Staphylococcus aureus CIP 5710 after 18 hrs by agar dilution method; conditions: CIP 5710, 18 h; method in brief: as §1
[28] = system: Mammaliicoccus sciuri; test: Antibacterial activity against Staphylococcus sciuri N993 after 18 hrs by agar dilution method; conditions: N993, 18 h; method in brief: as §1
[29] = system: Staphylococcus aureus; test: Antibacterial activity against Staphylococcus aureus CIP 7625 after 18 hrs by agar dilution method; conditions: CIP 7625, 18 h; method in brief: as §1
[30] = system: Staphylococcus epidermidis; test: Antibacterial activity against Staphylococcus epidermidis CIP 53124 after 18 hrs by agar dilution method; conditions: CIP 53124, 18 h; method in brief: as §1
[31] = system: MRC5; test: Cytotoxicity against human MRC5 cells assessed as growth inhibition at 10^-6 M after 72 hrs by MTS assay relative to control; conditions: MRC5, 72 h, read-out: GI
Method in brief: (§2)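 Cells from ATCC; HCT-116 grown in RPMI 1640 and MRC5 in DMEM, each with 10% FCS and 1% glutamine, 37 °C, 5% CO2. Seeded at 2.5 × 10^3 cells/well, cultured 24 h, then exposed to compounds at 1 and 10 μM final for 72 h. MTS read-out, absorbance 490 nm; percent index from treated/control OD490 × 100, three experiments.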

[32] = system: MRC5; test: Cytotoxicity against human MRC5 cells assessed as growth inhibition at 10^-5 M after 72 hrs by MTS assay relative to control; conditions: MRC5, 72 h, read-out: GI; method in brief: as §2
[33] = system: Enterococcus hirae; test: Antibacterial activity against Enterococcus hirae CIP 5855 after 18 hrs by agar dilution method; conditions: CIP 5855, 18 h; method in brief: as §1
[34] = system: Enterococcus durans; test: Antibacterial activity against Enterococcus durans CIP 104999 after 18 hrs by agar dilution method; conditions: CIP 104999, 18 h; method in brief: as §1
[35] = system: Listeria innocua; test: Antibacterial activity against Listeria innocua E044 after 18 hrs by agar dilution method; conditions: E044, 18 h; method in brief: as §1
[36] = system: Enterococcus casseliflavus; test: Antibacterial activity against Enterococcus casseliflavus N487 after 18 hrs by agar dilution method; conditions: N487, 18 h; method in brief: as §1
[37] = system: Corynebacterium striatum; test: Antibacterial activity against Corynebacterium striatum N840 after 18 hrs by agar dilution method; conditions: N840, 18 h; method in brief: as §1
[38] = system: HCT-116; test: Cytotoxicity against human HCT116 cells assessed as growth inhibition at 10^-5 M after 72 hrs by MTS assay relative to control; conditions: HCT-116, 72 h, read-out: GI; method in brief: as §2
[39] = system: Enterococcus faecalis; test: Antibacterial activity against Enterococcus faecalis CIP 104676 after 18 hrs by agar dilution method; conditions: CIP 104676, 18 h; method in brief: as §1
[40] = system: Enterococcus gallinarum; test: Antibacterial activity against Enterococcus gallinarum CIP 105985 after 18 hrs by agar dilution method; conditions: CIP 105985, 18 h; method in brief: as §1
[41] = system: Staphylococcus haemolyticus; test: Antibacterial activity against Staphylococcus haemolyticus CIP 8156 after 18 hrs by agar dilution method; conditions: CIP 8156, 18 h; method in brief: as §1
[42] = system: Enterococcus faecalis; test: Antibacterial activity against Enterococcus faecalis N491 after 18 hrs by agar dilution method; conditions: N491, 18 h; method in brief: as §1
[43] = system: Bacillus cereus; test: Antibacterial activity against Bacillus cereus N258 after 18 hrs by agar dilution method; conditions: N258, 18 h; method in brief: as §1
[44] = system: Enterococcus gallinarum; test: Antibacterial activity against Enterococcus gallinarum N492 after 18 hrs by agar dilution method; conditions: N492, 18 h; method in brief: as §1
[45] = system: HCT-116; test: Cytotoxicity against human HCT116 cells assessed as growth inhibition at 10^-6 M after 72 hrs by MTS assay relative to control; conditions: HCT-116, 72 h, read-out: GI; method in brief: as §2
[46] = system: Enterococcus casseliflavus; test: Antibacterial activity against Enterococcus casseliflavus CIP 103018 after 18 hrs by agar dilution method; conditions: CIP 103018, 18 h; method in brief: as §1
[47] = system: Bacillus spizizenii; test: Antibacterial activity against Bacillus subtilis ATCC 6633 after 18 hrs by agar dilution method; conditions: ATCC 6633, 18 h; method in brief: as §1
[48] = system: Enterococcus faecium; test: Antibacterial activity against Enterococcus faecium N733 after 18 hrs by agar dilution method; conditions: N733, 18 h; method in brief: as §1
[49] = system: Staphylococcus aureus; test: Antibacterial activity against Staphylococcus aureus ATCC 25923 after 18 hrs by agar dilution method; conditions: ATCC 25923, 18 h; method in brief: as §1
[50] = system: Enterococcus avium; test: Antibacterial activity against Enterococcus avium CIP 104053 after 18 hrs by agar dilution method; conditions: CIP 104053, 18 h; method in brief: as §1

C=C1CC[C@H]2C(C)(C)CCC[C@]2(C)[C@H]1C[C@@H](O)C1=CC(=O)OC1
50 µM: MIC [2] | MIC [7] | MIC [9] | MIC [16] | MIC [22] | MIC [23] | MIC [34] | MIC [39] | MIC [42] | MIC [48]
34%: inhibition of growth at 1 µM [31]
3%: inhibition of growth at 1 µM [45]
68%: inhibition of growth at 10 µM [38]
> 188 µM: MIC [1] | MIC [3] | MIC [4] | MIC [6] | MIC [8] | MIC [11] | MIC [12] | MIC [14] | MIC [17] | MIC [18] | MIC [19] | MIC [20] | MIC [21] | MIC [24] | MIC [25] | MIC [26] | MIC [27] | MIC [28] | MIC [29] | MIC [30] | MIC [33] | MIC [35] | MIC [36] | MIC [37] | MIC [40] | MIC [41] | MIC [44] | MIC [46] | MIC [47] | MIC [49] | MIC [50]
86%: inhibition of growth at 10 µM [32]
≤ 188 µM: MIC [5] | MIC [10] | MIC [13] | MIC [15] | MIC [43]

C=C1C[C@@H](O)[C@H]2C(C)(C)CCC[C@]2(C)[C@H]1CCC1=CC(=O)OC1O (some centres undefined)
5%: inhibition of growth at 1 µM [31]
0%: inhibition of growth at 1 µM [45]
28%: inhibition of growth at 10 µM [32]
38%: inhibition of growth at 10 µM [38]
